# Experimental data from different studies.
# Each line is one published result; the experiments were not run side by side.
# Target: Insulin receptor-related protein (INSRR, Homo sapiens, UniProt P14616)
SMILES,assay,setting,remaining binding
CC1CCCN1c1nccc(-c2cnn3ncccc23)n1 (stereo not shown),binding,1 µM,100%
CCN1CCN(Cc2ccc(C(=O)Nc3ccc(C)c(Oc4ccc5c(c4)CC(=O)N5)c3)cc2C(F)(F)F)CC1,"binding, competition with immobilised ligand",1 µM,93%
NS(=O)(=O)c1cc(NC(=O)C2(c3ccccc3Cl)CC2)ccc1Oc1cccc(Cl)c1,"cell-free assay, competition with immobilised ligand",1 µM,95%
c1cncc(-c2cccc(Nc3nccc(NC4CCCCC4)n3)c2)c1,"binding, competition with immobilised ligand",10 µM,74%
COc1ncc2cc3ccccc3nc2c1C#N,"cell-free assay, competition with immobilised ligand",5 µM,100%
CN(C)c1nccc(-c2cnn3ncccc23)n1,binding,1 µM,92%
O=C(NCC1CCOCC1)c1n[nH]cc1NC(=O)c1c(F)cccc1F,"binding, competition with immobilised ligand",1 µM,88%
COc1cc(-c2cn(C3CCc4ccccc4N(CC(F)(F)F)C3=O)nn2)ccc1-n1ccc(C)n1 (stereo not shown),"cell-free assay, competition with immobilised ligand",1 µM,100%
Cc1cnn2ncc(-c3ccnc(N(C)C)n3)c2c1,binding,1 µM,97%
C[C@@H](c1ccc(-n2cnc3c(N)ncnc32)cc1)N1CCc2nn(C)c(Cc3ccccc3)c2C1=O,"binding, competition with immobilised ligand",0.1 µM,91%
CCOCCn1cc(C(=O)Nc2ccc(-n3nc(-c4cccnc4)cc3C(F)(F)F)cn2)ccc1=O,"cell-free assay, competition with immobilised ligand",1 µM,100%
O=C(NCCCN1CCOCC1)c1ccc(Nc2nccc(-c3cc4ccccc4s3)n2)cc1,"binding, competition with immobilised ligand",1 µM,100%
C=CC(=O)N1CCC(C(=O)NCC(=O)N2CCN(c3nc(-c4cnc(N)nc4C(F)F)nc(N4CCOCC4)n3)CC2)CC1,"binding, competition with immobilised ligand",1 µM,96%
F[C@@H]1CCN(c2nccc(-c3cnn4ncccc34)n2)C1,binding,1 µM,100%
O=C1CCc2cc(Nc3cc(OC4CCOCC4)c([N+](=O)[O-])cc3Cl)ccc2N1,"cell-free assay, competition with immobilised ligand",1 µM,100%
O=C(c1ccc(Nc2nccc(-c3cc4ccccc4s3)n2)cc1)N1CCC(N2CCCC2)CC1,"binding, competition with immobilised ligand",1 µM,99%
CN(C)C(=O)Cn1cc(-c2nc(C3(c4ccc(-c5cnc(N)nc5)cc4)CC3)no2)cn1,"cell-free assay, competition with immobilised ligand",1 µM,100%
CNC(=O)[C@@H]1CC[C@@H](n2c(-c3ccc4cnccc4c3)nc3ccc(C(=O)NCc4cccc(C(N)=O)c4)cc32)C1,"binding, competition with immobilised ligand",1 µM,92%
CN(c1nccc(-c2cnn3ncccc23)n1)C1CC1,binding,1 µM,100%
Cc1cnc(Nc2ccc(C(=O)N3CCC(N4CCCC4)CC3)cc2)nc1-c1cc2ccccc2s1,"binding, competition with immobilised ligand",1 µM,44%
N[C@H]1CCN(c2nccc(-c3cnn4ncccc34)n2)C1,binding,1 µM,97%
C[C@@]1(Cc2ccc(C#N)cc2)C(=O)N(c2cc(Cl)cc(Cl)c2)c2ncc(C(=O)NC3(c4nc(C5CCC5)no4)CC3)n21,"cell-free assay, competition with immobilised ligand",1 µM,100%
